Tests used:
[1] = target: Telomerase reverse transcriptase (Homo sapiens) (UniProt O14746); experiment: Activation of telomerase activity in human neonatal primary epidermal keratinocytes assessed as fold change at 0.1 to 30 nM after 24 hrs by PCR-based TRAP assay relative to untreated control
Procedure, shortened: (§1)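 HEKn cells from ATCC, grown in dermal basal cell medium with keratinocyte growth supplements. Seeded, medium refreshed next day, then treated 24 h the following day (0.1–30 nM; DMSO control). 2 × 10^5 harvested cells lysed on ice 30 min, lysate spun 16000g 20 min. Telomerase measured by TRAP PCR-ELISA, absorbance at 450 nm (reference ~690 nm). Fold activation versus DMSO-treated cells.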

[2] = target: Telomerase reverse transcriptase (Homo sapiens) (UniProt O14746); experiment: Activation of telomerase activity in human neonatal primary epidermal keratinocytes assessed as fold change at 0.1 nM after 24 hrs by PCR-based TRAP assay relative to untreated control; procedure, shortened: as §1
[3] = target: Telomerase reverse transcriptase (Homo sapiens) (UniProt O14746); experiment: Activation of telomerase activity in human neonatal primary epidermal keratinocytes assessed as fold change at 2 nM after 24 hrs by PCR-based TRAP assay relative to untreated control; procedure, shortened: as §1
[4] = target: Telomerase reverse transcriptase (Homo sapiens) (UniProt O14746); experiment: Activation of telomerase activity in human neonatal primary epidermal keratinocytes assessed as fold change at 0.5 nM after 24 hrs by PCR-based TRAP assay relative to untreated control; procedure, shortened: as §1

Chain of Telomerase reverse transcriptase (Homo sapiens) (O14746 whole entry): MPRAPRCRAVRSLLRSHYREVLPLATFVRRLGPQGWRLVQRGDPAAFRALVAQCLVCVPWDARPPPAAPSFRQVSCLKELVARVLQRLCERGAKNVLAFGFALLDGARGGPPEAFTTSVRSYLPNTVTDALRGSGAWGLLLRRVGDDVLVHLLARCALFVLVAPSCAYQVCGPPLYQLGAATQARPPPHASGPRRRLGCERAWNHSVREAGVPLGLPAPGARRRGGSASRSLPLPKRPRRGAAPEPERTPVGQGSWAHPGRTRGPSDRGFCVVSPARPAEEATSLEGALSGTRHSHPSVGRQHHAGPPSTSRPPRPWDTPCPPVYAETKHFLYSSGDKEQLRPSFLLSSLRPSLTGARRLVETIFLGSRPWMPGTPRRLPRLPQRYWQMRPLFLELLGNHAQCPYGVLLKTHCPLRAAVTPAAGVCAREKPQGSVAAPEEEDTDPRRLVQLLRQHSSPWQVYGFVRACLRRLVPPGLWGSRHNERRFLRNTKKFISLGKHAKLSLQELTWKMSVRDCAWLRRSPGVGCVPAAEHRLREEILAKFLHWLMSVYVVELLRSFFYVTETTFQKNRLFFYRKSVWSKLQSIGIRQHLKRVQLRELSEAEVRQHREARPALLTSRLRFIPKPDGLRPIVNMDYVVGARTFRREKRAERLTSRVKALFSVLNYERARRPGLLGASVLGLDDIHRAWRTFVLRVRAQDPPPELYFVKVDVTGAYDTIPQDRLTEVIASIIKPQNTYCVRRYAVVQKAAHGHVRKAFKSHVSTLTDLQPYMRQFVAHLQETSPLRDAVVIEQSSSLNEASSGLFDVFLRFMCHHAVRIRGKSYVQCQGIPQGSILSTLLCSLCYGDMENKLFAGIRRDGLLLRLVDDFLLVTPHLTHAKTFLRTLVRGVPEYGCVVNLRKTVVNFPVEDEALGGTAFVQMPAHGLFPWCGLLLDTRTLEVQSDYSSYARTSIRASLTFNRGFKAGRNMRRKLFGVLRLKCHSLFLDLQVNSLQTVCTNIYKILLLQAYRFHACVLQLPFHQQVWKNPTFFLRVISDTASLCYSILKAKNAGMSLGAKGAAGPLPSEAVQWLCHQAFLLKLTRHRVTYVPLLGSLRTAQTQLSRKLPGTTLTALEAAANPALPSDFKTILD

| Structure (SMILES) | fold change (FC) [1] | fold change (FC) [2] | fold change (FC) [3] | fold change (FC) [4] |
| --- | --- | --- | --- | --- |
| CC(C)(O)[C@@H]1CC[C@](C)([C@H]2[C@@H](O)C[C@@]3(C)[C@@H]4C[C@H](O)[C@H]5C(C)(C)C(=O)CC[C@@]56C[C@@]46[C@@H](O)C[C@]23C)O1 | 1.5 to 5.2 | – | – | – |
| CC(C)(O)[C@@H]1CC[C@](C)([C@H]2[C@@H](O)C[C@@]3(CO)[C@@H]4C[C@H](O)[C@H]5C(C)(C)C(=O)CC[C@@]56C[C@@]46CC[C@]23C)O1 | 1.5 to 5.2 | 3.5 | – | – |
| CC(C)(O)[C@@H]1CC[C@](C)([C@H]2[C@@H](O)C[C@@]3(C)[C@@H]4C[C@H](O)[C@H]5C(C)(C)[C@@H](O)CC[C@@]56C[C@@]46CC[C@]23C)O1 | 1.5 to 5.2 | 1.5 | 5.2 | – |
| CC(C)(O)[C@@H]1CC[C@](C)([C@H]2[C@@H](O)C[C@@]3(C)[C@@H]4C[C@H](O)[C@H]5C(C)(C)[C@@H](O)CC[C@]5(C)C4=C[C@H](O)[C@]23C)O1 | 1.5 to 5.2 | 3.8 | – | – |
| CC(C)(O)[C@@H]1CC[C@](C)([C@H]2[C@@H](O)C[C@@]3(C)[C@@H]4C[C@H](O)[C@H]5C(C)(C)[C@@H](O)CC[C@@]56C[C@@]46C[C@H](O)[C@]23C)O1 | 1.5 to 5.2 | – | – | 5 |

From ChEMBL document CHEMBL4414649, “Microbial Transformation of Cycloastragenol and Astragenol by Endophytic Fungi Isolated from Astragalus Species” (J Nat Prod, 2019)
